Measurements: ChEMBL document CHEMBL4513216, “Probing the Open Global Health Chemical Diversity Library for Multistage-Active Starting Points for Next-Generation Antimalarials” (ACS Infect Dis, 2020)

Test: Toxicity liver stage against HepG2, at 10uM
Format: cell-based
Parameters: test concentration 10 uM, cell line HepG2-A16-CD81EGFP
Settings: human, HepG2-A16-CD81EGFP cells; read-out: INHIBITION
Summary of the method: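 Uninfected HepG2-A16-CD81EGFP cells, 3 × 10^3 per well, 1536-well, plated on prespotted compound at 10 μM final, parasite-free screening media added to match infected plates; puromycin 10 μM positive, DMSO 0.5% negative; run in parallel with 48 h PbLuc assay at 37 °C, 5% CO2; viability by CellTiter-Glo luminescence, normalized to controls.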

| SMILES | cytotoxicity at 10 µM [%] |
| --- | --- |
| Cc1cccc(-c2noc([C@@H]3C[C@@H](O)CN3Cc3ccc(CO)o3)n2)c1 | 7.38 |
| CNC(=O)C(C)(C)N1CCC[C@H]1C(=O)NCCN1CCOCC1 | 3.29 |
| CC(C)(C)c1cc(C[C@H]2CNCC[C@H]2CC(=O)N2CCCCC2)no1 | -1.91 |
| CCSc1ccccc1C(=O)NCC1CCN(Cc2ccsc2)CC1 | -8.44 |
| O=C(Cc1ccsc1)NCCc1ccoc1 | 5.5 |
| CC(=O)N1CCCC2(CCN(Cc3ccc(Cl)c(F)c3)C2)C1 (centres undefined) | 9.58 |
| Cn1cnc(S(=O)(=O)N2CCO[C@H]3[C@H](OCC4CC4)CC[C@@H]32)c1 | 8.31 |
| Cc1cc(C(=O)N2CCc3c(CN(C)C)nn(C)c3C2)[nH]n1 | -3.25 |
| O=C(c1ccnnc1)N1CCO[C@H]2[C@H](Oc3cccnc3)CC[C@@H]21 | 8.39 |
| O=C(CC1CC1)N1Cc2nccn2CC(COc2cccnc2)C1 (centres undefined) | 5.09 |
| O=C(O)c1nnn(Cc2cccc(C(F)(F)F)c2)c1-c1ccncc1 | 1.93 |
| CCn1c(NCc2ccc(OC)cc2)nc2c(C)nn(C)c2c1=O | 4.23 |
| Cc1ccnc(C2CCN(CCCOc3ccccc3F)C2)n1 (centres undefined) | 6.04 |
| CCCn1nc(C)c(CN(CCN(C)C)Cc2ccccn2)c1C | -0.641 |
| CN([C@@H]1CCC[C@@H](n2ccnc2)[C@@H]1O)S(=O)(=O)c1cn(C)cn1 | 0.57 |
| CN1CCC(c2cncc(Cl)n2)CC1 | 0.752 |
| CCCc1cc(C(=O)N[C@@H]2CCC[C@@H](N3CCCC3)[C@@H]2O)no1 | -2.48 |
| Cc1cnc(-c2nc(O)c3c(n2)CN(C(=O)C2CCOC2)CC3)cn1 (centres undefined) | -6.76 |
| CCOC(=O)c1n[nH]cc1-c1cncn1CC(C)n1nc(C)cc1C (centres undefined) | 2.25 |
| NC(=O)CN1CCCC1c1cncc(Oc2ccc(Cl)cc2)n1 (centres undefined) | -10.4 |
| CC(=O)N1CCCC1c1cccc(Cc2ccc(F)cc2)n1 (centres undefined) | -1.98 |
| Cc1ncc(CNC(=O)CCc2cccc(F)c2)c(C2CCCN2C)n1 (centres undefined) | -6.82 |
| Cc1ccc(C)c(-n2nnnc2SCN2CCCCC2=O)c1 | -47.3 |
| CN(Cc1cc(Cl)c2c(c1)OCO2)Cc1cscn1 | -2.76 |
| COC(=O)NCC(=O)N(C)Cc1csc(C)n1 | 2.33 |
| CN(C)C1CCCN(C(=O)NCCc2cc(F)ccc2F)C1 (centres undefined) | -1.05 |
| Cc1ccc(NC(=O)NC(C)(C)c2noc(C)n2)cc1 | 12.6 |

| SMILES | cytotoxicity at 10 µM [%] |
| --- | --- |
| CN(C)c1ccnc(N2CCC(NCCOc3ccccc3)CC2)n1 | -4.99 |
| O=C(Nc1ccccc1OC1CCOC1)c1cc[nH]n1 (centres undefined) | -1.57 |
| COCCN(C(=O)c1c[nH]c2ncccc12)C1CCCC1 | -3.08 |
| COc1ccccc1-c1noc(CNc2ccc(F)cc2OCCO)n1 | -37.7 |
| CCC(C)Oc1cc(C(=O)Nc2nc(C)ns2)ccn1 (centres undefined) | -1.02 |
| CC(C)c1ccc(-n2cc(O)c(C(=O)O)n2)cc1 | -42.4 |
| NC(=O)N1CCCN(C2CCCCc3ccccc32)CC1 (centres undefined) | -43.9 |
| Cc1cc(C(=O)N2CCn3cc(CN4CCCC4)nc3C2)no1 | -79.3 |
| N#Cc1cccc(N2CC3(CCN(C(=O)C4CC=CC4)C3)CC2=O)c1 (centres undefined) | 1.77 |
| Fc1cccc(-c2n[nH]cc2-c2nc(CN3CCOCC3)no2)c1 | -7.58 |
| COCCN1CCN(c2nc(C3CCCC3)nc3c2cnn3C)CC1 | -1.91 |
| Cc1ccnc(NCCNC(=O)Cc2c(C)[nH]c3c(C)ccc(C)c23)c1 | -1.89 |
| O=c1c(C(F)(F)F)cccn1Cc1nnc(-c2cccnc2)o1 | -2.93 |
| CCC[C@@H]1CN(Cc2c[nH]nc2-c2ccc(OC)cc2)C[C@H]1NC(C)=O | -0.566 |
| COCCN1CC(c2nc(CSC)no2)CCC1=O (centres undefined) | -7.74 |
| Cc1[nH]nc(CCC(=O)N2CCOC(CCc3ccccc3)C2)c1C (centres undefined) | -10.8 |
| O=C(Nc1ccccc1OCCc1ccccn1)NC1CCOCC1 | 2.43 |
| Cc1ccc(C)c(OCCNC(=O)[C@@H]2CCCCN2)c1 | 0.997 |
| NC(=O)c1noc(Cn2ccc3ccccc3c2=O)n1 | 1.39 |
| CC(C)CN1CCCn2nc(CNC(=O)NC(C)(C)C)cc2C1 | -4.54 |
| Cc1cccc(OCC2CCCN(C(=O)Cn3ccccc3=O)C2)c1 (centres undefined) | -0.503 |
| COc1nc2c(cc1C(=O)N1C[C@@H](N)C[C@H]1C(=O)NC(C)C)CCC2 | 3.52 |
| O=C(Cn1c(=O)oc2ccccc21)N1Cc2cnn(CCO)c2C1 | 0.154 |
| O=C(C1CCCO1)N1CCC(n2cc(-c3ccsc3)nn2)CC1 (centres undefined) | -4.18 |
| CCCC(=O)N(C)C(c1cccc(F)c1)c1ccccn1 (centres undefined) | -2.51 |
| CCc1nnc(NC(=O)Cc2c(C)nc(C)[nH]c2=O)s1 | -14.4 |
| Cc1nc2c(c(C)c1CC(=O)NCc1ccco1)c(=O)[nH]n2C | -42.5 |

| SMILES | cytotoxicity at 10 µM [%] |
| --- | --- |
| CCc1nc(C2CCCN(C(=O)NC(C)C)C2)no1 (centres undefined) | -14 |
| c1nc(CN2CCCC(Cc3ccc(NC4CCCC4)nn3)C2)c[nH]1 (centres undefined) | 3.6 |
| CC(C)NC(=O)CC1COC2(CCN(Cc3cccnc3)CC2)C1 (centres undefined) | 0.405 |
| Cc1ccc(CN2CC[C@H]3[C@H]2CCN3S(=O)(=O)C2CC2)s1 | 7.74 |
| O=C(NC1CC1)[C@@H]1CN(Cc2ccc3c(c2)OCO3)C[C@H]2OCC[C@H]21 | -1.79 |
| CN(C)CCN1CCC2(CCN(C(=O)c3ccncc3)CC2)C1=O | 0.0515 |
| O=C(NCc1ccco1)[C@H]1C[C@@H]2CCN(c3nncs3)C[C@H]2O1 | 1.84 |
| Cc1noc(C)c1CN1C[C@H](C)[C@]2(CCN(Cc3cccnc3)C2=O)C1 | 4.59 |
| Cc1nc(Cn2c3c(ccc2=O)CC(NC(C)C)CC3)cs1 (centres undefined) | 6.39 |
| Cc1cc(N(C)C)nc(C2CCCNC2)n1 (centres undefined) | -3.55 |
| CCC1=N[C@@]2(CC[C@@H]3CN(Cc4ccccc4F)C[C@@H]32)C(=O)N1CC | -12.4 |
| c1cnc(N2CC3(CCN(Cc4cccnc4)C3)C2)nc1 | -4.87 |
| CO[C@@H]1CCN(S(=O)(=O)N(C)C)[C@@H]2CN(Cc3ccncc3)C[C@@H]21 | 15.1 |
| CCn1ncc2c1C(COCC1CC1)N(Cc1ccccn1)CC2 (centres undefined) | 10.9 |
| CN1CCO[C@@H]2CN(S(=O)(=O)c3cccnc3)C[C@@H]2C1 | 6.17 |
| CCn1ncc2c1C(COCC1CC1)N(Cc1nccs1)CC2 (centres undefined) | 10.6 |
| COCCn1cc2c(n1)C(CNCc1ccc(F)cc1)OCC2 (centres undefined) | -9.47 |
| CN(C)CC1CN(C(=O)NCc2ccccc2)Cc2nccn2C1 (centres undefined) | -3.91 |
| CC(C)NC(=O)CC1COC2(CCN(Cc3ccsc3)CC2)C1 (centres undefined) | -1.6 |
| Cc1nc(CN2C[C@@H]3CN(C(=O)c4ccnnc4)C[C@@H]3C2=O)cs1 | -7.41 |
| Cc1ccc(CN2CC[C@H]3NC(=O)CC[C@@H]32)o1 | -5.28 |
| Cc1noc(C)c1CN1C[C@@H]2COC[C@H](C(=O)N3CCOCC3)[C@@H]2C1 | -70 |
| CN(C)Cc1nc2c(o1)CN(C(=O)NCc1cccc(F)c1)C2 | 5.32 |
| O=C(NCC1CC1)[C@H]1C[C@H]2CN(C(=O)NCc3ccccc3)C[C@@H]1O2 | 4.97 |
| CC(C)NC(=O)CC1[C@H]2CN(C(=O)Cc3ccccn3)C[C@@H]12 (some centres undefined) | 12 |
